Screening data deposited in PubChem by several laboratories.
Shown are actives, neighbours in structure and some others; about 4.2% of the full set was active somewhere.
AI-2 QS mod: modulates the Vibrio harveyi AI-2 quorum sensing system | Vibrio harveyi JMH597 AI-2 luminescence/OD600 ratio, 9 h; active compounds read low; strain lacks LuxN and CqsS sensors; 0 = neutral-control median | activity change, % at 7.5 µM | 300,000 tested, 0.4% active | AID 2094; in the data active = activity change below about -75%, passing the limit was not always enough; inconclusive = no clear call, values can overlap the other calls;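 also: luminescence divided by OD600 gain over 9 h not by final OD600 alone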
hERG rescue: compounds protecting human hERG from proarrhythmic drug block | Q12809 | CHO-hERG, FluxOR thallium flux, dofetilide IC70 present | activation (rescue from dofetilide block), less the hit threshold, % at 10 µM | 310,000 tested, 0.51% active | AID 1511;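 active = activation above the mean of controls blocked by dofetilide plus 5 SD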;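 also: thallium influx through hERG after potassium depolarization seen as dye fluorescence rise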
Mot1-301 SUMO: SUMOylation pathway inhibition by Mot1-301 growth rescue | growth rescue, % at 18.8 µM | 320,000 tested, 1% active | S. cerevisiae Mot1-301 growth rescue, ATP luminescence, 38.5C; percent above DMSO median, 100 means doubled;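 active = every valid replicate shows activation above 250% relative to neutral control wells; inactive = the rest, any valid replicate at or below 250%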;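 also: OY570 slx delta 5 strain wells were the positive control but not used for scaling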
Cl transport mod: KCC2 (human) Cl- transport modulation; Q9H2X9; KCC2 cells, thallium flux FluoZin-2 fluorescence; B-score of Tl+ flux slope (higher = more flux/activation; lower = inhibition) at 10 µM; 190,000 tested, 2.2% active;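 active = thallium flux slope and its plate-corrected score both differing from the plate sample mean at a set confidence after two filtering rounds, in either direction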;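 also: slope of fluorescence scaled to starting intensity during 10 to 20 s after thallium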
Target sequence (Q9H2X9 whole entry, looked up): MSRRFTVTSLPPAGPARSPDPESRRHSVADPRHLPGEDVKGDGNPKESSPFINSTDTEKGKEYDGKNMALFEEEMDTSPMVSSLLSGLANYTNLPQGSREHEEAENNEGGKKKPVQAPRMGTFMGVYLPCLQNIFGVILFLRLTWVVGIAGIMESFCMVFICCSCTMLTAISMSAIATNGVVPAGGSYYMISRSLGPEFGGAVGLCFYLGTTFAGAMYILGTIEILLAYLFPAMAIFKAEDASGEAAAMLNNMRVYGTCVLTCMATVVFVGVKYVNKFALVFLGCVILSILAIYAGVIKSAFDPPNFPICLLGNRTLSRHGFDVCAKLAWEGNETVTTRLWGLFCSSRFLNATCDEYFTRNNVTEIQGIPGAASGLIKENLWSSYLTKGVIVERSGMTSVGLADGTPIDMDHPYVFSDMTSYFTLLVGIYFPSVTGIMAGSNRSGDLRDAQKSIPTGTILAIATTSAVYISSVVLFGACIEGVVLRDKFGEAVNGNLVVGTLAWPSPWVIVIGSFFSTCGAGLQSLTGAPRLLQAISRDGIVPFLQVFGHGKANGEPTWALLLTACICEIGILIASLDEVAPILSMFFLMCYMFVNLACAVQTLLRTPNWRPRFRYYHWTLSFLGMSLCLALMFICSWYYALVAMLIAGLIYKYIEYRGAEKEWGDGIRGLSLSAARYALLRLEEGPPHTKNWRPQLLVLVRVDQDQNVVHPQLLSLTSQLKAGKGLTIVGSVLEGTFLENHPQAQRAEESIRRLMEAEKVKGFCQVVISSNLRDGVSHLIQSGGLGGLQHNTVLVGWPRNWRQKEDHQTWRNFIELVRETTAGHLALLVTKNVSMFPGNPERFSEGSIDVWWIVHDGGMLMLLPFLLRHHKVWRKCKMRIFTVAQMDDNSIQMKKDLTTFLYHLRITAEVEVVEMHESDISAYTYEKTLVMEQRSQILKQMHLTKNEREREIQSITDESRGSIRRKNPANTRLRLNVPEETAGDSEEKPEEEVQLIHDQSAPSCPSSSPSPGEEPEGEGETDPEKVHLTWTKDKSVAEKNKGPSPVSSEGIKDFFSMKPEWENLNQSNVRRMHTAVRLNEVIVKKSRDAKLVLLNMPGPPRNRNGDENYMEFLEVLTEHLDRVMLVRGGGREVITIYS
KCNQ1 pot: potentiators or activators of human KCNQ1 potassium channel; B-score at 10 µM; CHO-K1 KCNQ1, thallium flux FluxOR fluorescence; active compounds read high; P51787; 310,000 tested, 0.35% active;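 active = fluorescence ratio B-score, a plate-corrected score, at least three library SD, with initial intensity B-score within 5 SD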
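Schedule – 37 °C overnight plating, 90-min dark dye load, 20-min compound pretreatment · System – stable KCNQ1 CHO-K1 line · Probe or stimulus – thallium- and potassium-containing depolarizing buffer · Measured by – kinetic FluxOR fluorescence, 10 s baseline plus 110 s post-stimulus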
KCNQ1 block: human KCNQ1 channel inhibition; CHO-K1 KCNQ1, FluxOR thallium flux fluorescence; active compounds read high; B-score at 10 µM; 310,000 tested, 1.3% active; AID 2642;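 active = compounds whose thallium flux B-score, printed positive for inhibition, exceeds three library SD while starting fluorescence stays within three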;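 also: channel opened by potassium depolarization with thallium stimulus after 20 min compound exposure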
KCC2 sec1: confirmation of human KCC2 transport modulators | shares compounds with Cl transport mod | HEK293-KCC2, thallium flux, FluoZin2 fluorescence; active compounds read high | normalised thallium flux (F/F0 slope) at 10 µM | 3,700 tested, 15% active | AID 1713;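 active = thallium flux slope above the same plate's solvent-only control mean plus 3 SD; inconclusive = the two replicate wells disagree; inactive = no significant difference from solvent-only control wells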
KCC2 bumet counter: thallium flux persisting under bumetanide in KCC2 cells, counter-screen secondary assay | shares compounds with Cl transport mod | HEK293-KCC2 + bumetanide/ouabain, thallium flux FluoZin2; active compounds read high | normalized thallium flux at 10 µM | 3,700 tested, 49% active | AID 1714;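 active = thallium entry rate above the same plate's blocked-transporter control wells by more than 3 SD; inconclusive = the two repeat wells disagree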;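 also: raw slope of fluorescence over initial fluorescence between 10 and 20 s after thallium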
KCC2 sec2: KCC2 (human) modulation, second secondary assay. shares compounds with Cl transport mod. HEK293-KCC2, thallium flux FluoZin2 fluorescence; actives lie on both sides; F/F0 rise rate, 10–20 s post-thallium. normalized thallium flux at 10 µM. 3,700 tested, 23% active. AID 1715;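 active = thallium flux slope more than 3 SD above or below the plate's solvent-only control mean, mostly below; inconclusive = the two repeat wells disagreed; inactive = no significant shift from solvent-only controls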;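 also: raw slope with 0.1% DMSO as baseline and bumetanide as block control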
HEK293 Tl flux: counter-screen for KCC2 modulators: effect in parental HEK293 cells | shares compounds with Cl transport mod | thallium flux FluoZin2, ouabain; baseline-ratio fluorescence slope, 10–20 s after thallium | thallium flux rate (normalised fluorescence) at 10 µM | 3,700 tested, 46% active;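 active = thallium flux rate significantly above the same plate's solvent-only control wells, beyond their mean plus 3 SD; inconclusive = the two replicate wells gave conflicting results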
KCC2 retest ouab: KCC2 (human) modulation, ouabain retest; shares compounds with Cl transport mod; HEK293-KCC2, thallium flux FluoZin2 fluorescence; bidirectional: low = inhibitor, high = activator; raw Tl+ flux slope (below DMSO = inhibition, above = activation) at 10 µM; 3,700 tested, 48% active; AID 1717;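 active = thallium flux slope beyond 3 SD from same-plate DMSO control mean in most replicates, usually higher, sometimes lower; inconclusive = repeat tests gave conflicting results; inactive = no significant difference from controls in most replicates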;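 also: slope of initial-normalized fluorescence between seconds 10 and 20 after thallium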
HEK293 Tl flux2: counter-screen for KCC2 modulators: effect in parental HEK293 cells | shares compounds with Cl transport mod | thallium flux FluoZin-2 fluorescence slope | thallium flux slope at 10 µM | 3,700 tested, 33% active | AID 1718;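 active = thallium flux slope above the same plate's solvent-control mean plus 3 SD in both duplicate wells; inconclusive = duplicate wells that disagreed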;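 also: run without ouabain in cells lacking the KCC2 cotransporter; slope of fluorescence scaled to its starting value between 10 and 20 s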
* = called active by the depositor; i = inactive; ? = inconclusive; / = not tested or not shown.

SMILES	AI-2 QS mod	hERG rescue	Mot1-301 SUMO	Cl transport mod	KCNQ1 pot	KCNQ1 block	KCC2 sec1	KCC2 bumet counter	KCC2 sec2	HEK293 Tl flux	KCC2 retest ouab	HEK293 Tl flux2
Cc1nc2c(Br)c3nc(C(F)(F)F)[nH]c3c(Br)c2[nH]1	20.4	-6.8	142.0	-7.61*	i	i	0.00907	0.0063	0.0365	0.00451	0.0212	0.0123
Oc1c(I)cc(I)c2cccnc12	13.8	-5.2	/	77.9*	i	i	0.0107	0.0779*	0.037	0.0439*	0.0842*	0.0132*
O=C(Nc1nnc(C2=COCCO2)o1)c1ccc(Cl)cc1	-59.3	-1.9	-1.5	8.51*	i	i	?	0.0258*	0.0294	0.0208*	0.0325*	?
Cc1ccc(Oc2c(F)c(F)nc(N3CCCC3)c2F)cc1	12.0	-3.1	-0.3	0.038	i	i	/	/	/	/	/	/
CCOc1cc(/C=N/Nc2nc(N3CCCC3)nc(N3CCCC3)n2)ccc1O	9.1	-9.6	-17.9	-0.434	i	i	/	/	/	/	/	/
CC1CCN(CCc2nc3cc(NC(=O)COc4ccc(Cl)cc4)ccc3n2C)CC1	20.4	-14.5	9.6	/	i	i	/	/	/	/	/	/
CCS(=O)(=O)N1CCCC(C(=O)N2CCc3ccccc3C2)C1 (configuration not stated)	23.8	-10.5	-8.3	/	i	i	/	/	/	/	/	/
CC1Cc2ccccc2N1C(=O)COC(=O)c1ccccc1NCCO (configuration not stated)	26.3	-10.5	1.1	/	i	i	/	/	/	/	/	/
Cc1ccc(C(=O)NCCNC(=O)c2ccc(C)nc2)cc1	23.5	-4.6	12.7	/	i	i	/	/	/	/	/	/
O=C(NCc1cccs1)C1CCN(S(=O)(=O)c2ccccc2F)CC1	5.2	-7.9	400.1	-0.602	i	i	/	/	/	/	/	/
CCOc1cccc(/C=N/Nc2nc(N3CCCC3)nc(N3CCCC3)n2)c1O	9.9	-13.5	-11.2	-4.46*	i	i	0.00996	0.00654	0.0337	0.00741	0.0206	0.0112*
COc1ccc2nc(/N=C\N(C)C)sc2c1	14.2	-10.3	39.7	/	i	i	/	/	/	/	/	/
CCCNC(=O)C1(CC2CC(c3ccccc3)=NO2)CCN(C(=O)c2ccccc2)CC1 (configuration not stated)	/	/	5.4	/	/	/	/	/	/	/	/	/
CC(=O)c1ccc(NC(=S)NN2C(C)CCCC2C)cc1 (configuration not stated)	6.3	-10.4	-2.6	-1.4	i	i	/	/	/	/	/	/
O=C(CSc1ccc(-c2ccccc2)nn1)N1CCCc2ccccc21	24.3	-13.5	-7.9	-4.66*	i	i	0.00754	0.00533	0.0207*	0.00708	?	0.0106
CCn1c(SCC#N)nc2c(c1=O)C1(CCCC1)Cc1ccccc1-2	19.5	-7.4	200.1	16.8*	i	i	0.0148*	0.0576*	0.0368	?	0.0395*	?
CC1CCC2C(=O)N(c3ccc(C(=O)Oc4cccc5cccnc45)cc3)C(=O)C2C1 (configuration not stated)	8.1	-5.4	-29.4	-1.16	i	i	/	/	/	/	/	/
C/C(=N/NC(=O)c1ccc2c(c1)OCO2)c1ccc(Br)s1	13.0	-2.4	21.4	6.32*	i	i	0.01	0.0152*	0.0343	?	?	?
COc1cccc(C(=O)Nc2nnc(-c3ccc(F)cc3)o2)c1	-88.2*	-8.2	-1.6	14.7*	i	i	0.00955*	0.0498*	0.0473*	0.0345*	0.0474*	0.0231*
CCOc1ccc(OCc2ccc(C(=O)N/N=C(\C)c3ccccn3)cc2)cc1	35.5	-13.4	214.5	8.98*	i	i	0.0106	0.024*	0.0309	0.0294*	0.0298*	?
COc1ccc(S(=O)(=O)N2CCc3ccccc32)cc1C(=O)NCCc1ccccn1	32.7	-4.8	-8.2	-1.01	i	i	/	/	/	/	/	/
CC1Cc2ccccc2N1C(=O)CSc1nnc(CNc2ccccc2)o1 (configuration not stated)	47.9	-13.1	-14.2	/	i	i	0.00686	0.00464	0.0226*	0.00768	0.013*	0.0101
O=C1N=C(N2CCCC2)S/C1=C\C=C\c1ccccc1	4.7	-0.1	1.7	-1.81	i	i	/	/	/	/	/	/
O=S(=O)(Nc1ncccn1)c1ccc(F)cc1	4.8	-3.4	-1.6	/	i	i	/	/	/	/	/	/
CCCNC(=O)CN1C(=O)COc2ccc(S(=O)(=O)N3CC(C)CC(C)C3)cc21 (configuration not stated)	7.8	-6.3	3.6	/	i	i	/	/	/	/	/	/
SMILES	AI-2 QS mod	hERG rescue	Mot1-301 SUMO	Cl transport mod	KCNQ1 pot	KCNQ1 block	KCC2 sec1	KCC2 bumet counter	KCC2 sec2	HEK293 Tl flux	KCC2 retest ouab	HEK293 Tl flux2
O=C(N/N=C/c1ccc(-c2cccc([N+](=O)[O-])c2)o1)c1ccccc1O	-0.4	-7.3	-5.4	3.35*	i	i	0.0106	0.0235*	0.0377	0.0123*	0.0317*	?
CCCn1nc(Oc2nc(NCC)nc(NC(C)C)n2)ccc1=O	2.9	-7.3	17.9	-4.38*	i	i	0.00904	0.00628	0.0347	0.00736	0.0219	0.0103
CCNC(=O)CN1C(=O)NC2(CCOc3ccccc32)C1=O (configuration not stated)	16.5	-6.1	-2.0	/	i	i	/	/	/	/	/	/
CCOc1ccc(S(=O)(=O)N2CCCCC2)cc1NC(=O)Cc1ccsc1	/	/	-0.1	/	/	/	/	/	/	/	/	/
O=C(C1CC1)N1CCc2cc(S(=O)(=O)NC3CCN(Cc4ccccc4)CC3)ccc21	17.7	-9.5	81.9	/	i	i	0.00932	?	?	0.00785	0.0158*	0.0108
O=C(Nc1ccccc1N1CCCCC1)c1ncoc1-c1ccc(F)cc1	-10.2	-12.1	-5.0	2.14*	i	i	0.00858	0.00552	0.0303	0.008	0.0178	0.0115
Cc1cccc(C(=O)Nc2nnc(-c3cccnc3)o2)c1	36.5	-13.1	11.0	4.65*	i	i	0.00593	0.00934*	0.0302	0.00991*	0.02	?
Cc1ccc(Cn2c(SCC(N)=O)nc3c2c(=O)n(C)c(=O)n3C)cc1	13.2	-7.4	5.1	4.83*	i	i	0.00636	?	0.0335	0.00753	0.0186	0.011
